Measured values reported in ChEMBL document CHEMBL2034960, “Bryonolic acid transcriptional control of anti-inflammatory and antioxidant genes in macrophages in vitro and in vivo” (J Nat Prod, 2012).
Activity calls are given as the source filed them. No cut-off for these calls is given here.

Legend:
[1] = molecular target: T1, Nuclear factor erythroid 2-related factor 2 (Mus musculus) (UniProt Q60795); assay: Induction of Nrf2-mediated CAT mRNA expression in mouse RAW264.7 cells at 100 uM after 4 to 20 hrs by quantitative RT-PCR analysis relative to control; type: cell-based
T1 sequence (whole entry): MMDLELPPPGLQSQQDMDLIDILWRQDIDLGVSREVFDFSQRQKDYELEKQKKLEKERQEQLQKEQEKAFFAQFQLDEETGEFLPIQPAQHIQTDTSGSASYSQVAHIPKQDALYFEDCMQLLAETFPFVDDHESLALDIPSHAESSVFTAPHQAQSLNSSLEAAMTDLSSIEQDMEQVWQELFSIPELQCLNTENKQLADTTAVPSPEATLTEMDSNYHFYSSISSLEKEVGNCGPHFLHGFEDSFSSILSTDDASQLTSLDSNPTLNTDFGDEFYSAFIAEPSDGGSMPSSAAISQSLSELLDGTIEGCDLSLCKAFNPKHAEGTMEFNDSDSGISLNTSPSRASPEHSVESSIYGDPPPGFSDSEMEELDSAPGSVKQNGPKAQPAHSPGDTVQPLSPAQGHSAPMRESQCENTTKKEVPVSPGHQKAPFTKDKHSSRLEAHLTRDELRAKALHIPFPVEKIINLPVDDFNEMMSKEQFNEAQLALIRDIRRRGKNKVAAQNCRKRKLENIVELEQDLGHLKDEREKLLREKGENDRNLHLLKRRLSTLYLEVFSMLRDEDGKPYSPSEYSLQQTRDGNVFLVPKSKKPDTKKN

RAW264.7 [2] = assay: Cytotoxicity against mouse RAW264.7 cells at 100 uM after 8 hrs by MTT assay; type: cell-based; conditions: raw264.7, 8 h
[3] = molecular target: T1, Nuclear factor erythroid 2-related factor 2 (Mus musculus); assay: Induction of Nrf2-mediated NQO1 mRNA expression in mouse RAW264.7 cells at 100 uM after 2 to 4 hrs by quantitative RT-PCR analysis relative to control; type: cell-based
[4] = molecular target: T1, Nuclear factor erythroid 2-related factor 2 (Mus musculus); assay: Induction of Nrf2-mediated HO1 mRNA expression in mouse RAW264.7 cells at 100 uM after 2 to 4 hrs by quantitative RT-PCR analysis relative to control; type: cell-based
RAW264.7 [5] = assay: Antioxidant activity in LPS-stimulated mouse RAW264.7 cells assessed as induction of HO-1 mRNA expression at 100 uM after 4 hrs by RT-PCR analysis; type: functional, cell-based
[6] = molecular target: T1, Nuclear factor erythroid 2-related factor 2 (Mus musculus); assay: Induction of Nrf2 in mouse RAW264.7 cells assessed as […] in CAT mRNA expression at 100 uM after 24 hrs by quantitative RT-PCR analysis relative to control; type: cell-based
RAW264.7 [7] = assay: Antiinflammatory activity in mouse RAW264.7 cells assessed as inhibition of LPS-induced nitric oxide production at 50 to 100 uM after 24 hrs by Griess method; type: functional; set-up: scale not given: the % may be the effect or the level left
[8] = molecular target: T1, Nuclear factor erythroid 2-related factor 2 (Mus musculus); assay: Induction of Nrf2-mediated NQO1 mRNA expression in mouse RAW264.7 cells at 100 uM after 24 hrs by quantitative RT-PCR analysis relative to control; type: cell-based
Procedure, shortened: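 RAW 264.7 cells (DMEM, 10% FBS, 37°C, 5% CO2) exposed to 100 μM compound for a series of time points without stated LPS activation. Total RNA isolated, converted to cDNA, and NQO1 quantified by TaqMan real-time RT-PCR using mouse-specific assays. Fold change versus control derived by the ΔΔCt relative quantification method (40 cycles, 95/60 °C).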

[9] = molecular target: T1, Nuclear factor erythroid 2-related factor 2 (Mus musculus); assay: Induction of Nrf2-mediated HO1 mRNA expression in mouse RAW264.7 cells at 100 uM after 24 hrs by quantitative RT-PCR analysis relative to control; type: cell-based

| SMILES | Activity [1] | Activity (RAW264.7 [2]) | Activity [3] | Activity [4] | Activity (RAW264.7 [5]) | Activity [6] | Activity (RAW264.7 [7]) [%] | Activity [8] | Activity [9] |
| --- | --- | --- | --- | --- | --- | --- | --- | --- | --- |
| CC1(C)CC[C@]2(C(=O)O)CC[C@]3(C)C(=CC[C@@H]4[C@@]5(C)CC[C@H](O)C(C)(C)[C@@H]5CC[C@]43C)[C@@H]2C1 [OLEANOLIC_ACID] | Active | Non-toxic | Active | Active | Active | inactive | 85 | inactive | inactive |
| C=C(C)[C@@H]1CC[C@]2(C(=O)O)CC[C@]3(C)[C@H](CC[C@@H]4[C@@]5(C)CC[C@H](O)C(C)(C)[C@@H]5CC[C@]43C)[C@@H]12 [BETULINIC ACID] | – | Toxic | – | – | – | – | – | – | – |
| C[C@H]1[C@H](C)CC[C@]2(C(=O)O)CC[C@]3(C)C(=CC[C@@H]4[C@@]5(C)CC[C@H](O)C(C)(C)[C@@H]5CC[C@]43C)[C@H]12 [URSOLIC ACID] | – | Toxic | – | – | – | – | – | – | – |
